Laboratory results reported in ChEMBL document CHEMBL4229342, “Synthesis of novel proxyphylline derivatives with dual Anti-Candida albicans and anticancer activity” (Eur J Med Chem, 2018).
Converted amounts (≈) assume the structure as drawn.

Columns and labels:
Candida albicans [1] = experiment: Growth inhibition of Candida albicans ATCC 90028 at 0.0313 ug/ml incubated for 18 hrs at 35 degC by broth microdilution method relative to control; type: functional; settings: ATCC 90028, 18 h, read-out: GI
Candida albicans [2] = experiment: Growth inhibition of Candida albicans ATCC 90028 at 0.0625 ug/ml incubated for 18 hrs at 35 degC by broth microdilution method relative to control; type: functional; settings: ATCC 90028, 18 h, read-out: GI
Candida albicans [3] = experiment: Growth inhibition of Candida albicans ATCC 90028 at 8 ug/ml incubated for 48 hrs at 35 degC by broth microdilution method relative to control; type: functional; settings: ATCC 90028, 48 h, read-out: GI
Candida albicans [4] = experiment: Growth inhibition of Candida albicans ATCC 90028 at 0.125 ug/ml incubated for 4 hrs at 35 degC by broth microdilution method relative to control; type: functional; settings: ATCC 90028, 4 h, read-out: GI
Candida albicans [5] = experiment: Growth inhibition of Candida albicans ATCC 90028 at 0.0625 ug/ml incubated for 4 hrs at 35 degC by broth microdilution method relative to control; type: functional; settings: ATCC 90028, 4 h, read-out: GI
Candida albicans [6] = experiment: Growth inhibition of Candida albicans ATCC 90028 at 4 ug/ml incubated for 18 hrs at 35 degC by broth microdilution method relative to control; type: functional; settings: ATCC 90028, 18 h, read-out: GI
MCF7 [7] = experiment: Antiproliferative activity against human MCF7 cells assessed as cell viability at 50 uM after 72 hrs by MTT assay; type: functional; settings: MCF7, 72 h, read-out: Activity
Method in brief: (§1)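 MTT viability assay in CCRF-CEM and MCF-7 cells after 72 h exposure at 25, 50, 100 and 200 µM. Results are relative to control cells without inhibitor in 0.5% DMSO. Done in triplicate; values are means ± SD of three independent experiments.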

CCRF-CEM [8] = experiment: Antiproliferative activity against human CCRF-CEM cells assessed as cell viability at 50 uM after 72 hrs by MTT assay; type: functional; settings: read-out: Activity; method in brief: as §1
Candida albicans [9] = experiment: Growth inhibition of Candida albicans ATCC 90028 at 16 ug/ml incubated for 18 hrs at 35 degC by broth microdilution method relative to control; type: functional; settings: ATCC 90028, 18 h, read-out: GI
Candida albicans [10] = experiment: Growth inhibition of Candida albicans ATCC 90028 at 1 ug/ml incubated for 4 hrs at 35 degC by broth microdilution method relative to control; type: functional; settings: ATCC 90028, 4 h, read-out: GI
Candida albicans [11] = experiment: Fungicidal activity against Candida albicans ATCC 90028 assessed as drug level causing 3 fold reduction in bacterial count after 48 hrs at 35 degC; type: functional; settings: ATCC 90028, 48 h
MCF7 [12] = experiment: Antiproliferative activity against human MCF7 cells assessed as cell viability at 100 uM after 72 hrs by MTT assay; type: functional; settings: MCF7, 72 h, read-out: Activity; method in brief: as §1
Candida albicans [13] = experiment: Growth inhibition of Candida albicans ATCC 90028 at 0.25 ug/ml incubated for 18 hrs at 35 degC by broth microdilution method relative to control; type: functional; settings: ATCC 90028, 18 h, read-out: GI
MCF7 [14] = experiment: Antiproliferative activity against human MCF7 cells assessed as cell viability at 25 uM after 72 hrs by MTT assay; type: functional; settings: MCF7, 72 h, read-out: Activity; method in brief: as §1
Candida albicans [15] = experiment: Growth inhibition of Candida albicans ATCC 90028 at 16 ug/ml incubated for 48 hrs at 35 degC by broth microdilution method relative to control; type: functional; settings: ATCC 90028, 48 h, read-out: GI
Candida albicans [16] = experiment: Growth inhibition of Candida albicans ATCC 90028 at 1 ug/ml incubated for 18 hrs at 35 degC by broth microdilution method relative to control; type: functional; settings: ATCC 90028, 18 h, read-out: GI
Candida albicans [17] = experiment: Growth inhibition of Candida albicans ATCC 90028 at 0.125 ug/ml incubated for 18 hrs at 35 degC by broth microdilution method relative to control; type: functional; settings: ATCC 90028, 18 h, read-out: GI
MCF7 [18] = experiment: Antiproliferative activity against human MCF7 cells assessed as cell viability at 200 uM after 72 hrs by MTT assay; type: functional; settings: MCF7, 72 h, read-out: Activity; method in brief: as §1
Vero [19] = experiment: Cytotoxicity in African green monkey Vero cells incubated for 18 hrs by XTT assay; type: cell-based; settings: Chlorocebus sabaeus
Candida albicans [20] = experiment: Growth inhibition of Candida albicans ATCC 90028 at 2 ug/ml incubated for 4 hrs at 35 degC by broth microdilution method relative to control; type: functional; settings: ATCC 90028, 4 h, read-out: GI
Candida albicans [21] = experiment: Growth inhibition of Candida albicans ATCC 90028 at 0.25 ug/ml incubated for 4 hrs at 35 degC by broth microdilution method relative to control; type: functional; settings: ATCC 90028, 4 h, read-out: GI
Vero [22] = experiment: Cytotoxicity in African green monkey Vero cells up to 64 ug/ml incubated for 3 to 18 hrs by XTT assay; type: cell-based; settings: chlorocebus sabaeus
Candida albicans [23] = experiment: Fungicidal activity against Candida albicans ATCC 90028 assessed as log reduction in cell viability at 16 ug/ml after 48 hrs at 35 degC; type: functional
Method in brief: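 MFC assay on C. albicans ATCC 90028 following M27-A3, at the molar equivalent of 16 µg/mL. CFU of treated cells were compared with CFU of the untreated inoculum. Activity is given as lg R = lg CFU/mL control − lg CFU/mL treated, and lg R ≥3 was defined as fungicidal. Values are means of two independent experiments.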

Candida albicans [24] = experiment: Growth inhibition of Candida albicans ATCC 90028 at 2 ug/ml incubated for 18 hrs at 35 degC by broth microdilution method relative to control; type: functional; settings: ATCC 90028, 18 h, read-out: GI
Candida albicans [25] = experiment: Growth inhibition of Candida albicans ATCC 90028 at 0.5 ug/ml incubated for 4 hrs at 35 degC by broth microdilution method relative to control; type: functional; settings: ATCC 90028, 4 h, read-out: GI
Candida albicans [26] = experiment: Growth inhibition of Candida albicans ATCC 90028 at 8 ug/ml incubated for 4 hrs at 35 degC by broth microdilution method relative to control; type: functional; settings: ATCC 90028, 4 h, read-out: GI
Candida albicans [27] = experiment: Growth inhibition of Candida albicans ATCC 90028 at 0.0313 ug/ml incubated for 4 hrs at 35 degC by broth microdilution method relative to control; type: functional; settings: ATCC 90028, 4 h, read-out: GI
CCRF-CEM [28] = experiment: Antiproliferative activity against human CCRF-CEM cells assessed as cell viability at 25 uM after 72 hrs by MTT assay; type: functional; settings: read-out: Activity; method in brief: as §1
Candida albicans [29] = experiment: Growth inhibition of Candida albicans ATCC 90028 at 8 ug/ml incubated for 18 hrs at 35 degC by broth microdilution method relative to control; type: functional; settings: ATCC 90028, 18 h, read-out: GI
Candida albicans [30] = experiment: Growth inhibition of Candida albicans ATCC 90028 at 0.5 ug/ml incubated for 18 hrs at 35 degC by broth microdilution method relative to control; type: functional; settings: ATCC 90028, 18 h, read-out: GI
CCRF-CEM [31] = experiment: Antiproliferative activity against human CCRF-CEM cells assessed as cell viability at 200 uM after 72 hrs by MTT assay; type: functional; settings: read-out: Activity; method in brief: as §1
CCRF-CEM [32] = experiment: Antiproliferative activity against human CCRF-CEM cells assessed as cell viability at 100 uM after 72 hrs by MTT assay; type: functional; settings: read-out: Activity; method in brief: as §1
CCRF-CEM [33] = experiment: Antiproliferative activity against human CCRF-CEM cells after 72 hrs by MTT assay; type: functional, cell-based
Method in brief: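 EC50 was derived from a repeat 72 h MTT assay in CCRF-CEM or MCF-7 cells. It is the concentration killing 50% of tumour cells compared with control cells incubated without inhibitor in 0.5% DMSO.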

Candida albicans [34] = experiment: Growth inhibition of Candida albicans ATCC 90028 at 0.625 ug/ml incubated for 18 hrs at 35 degC by broth microdilution method relative to control; type: functional; settings: ATCC 90028, 18 h, read-out: GI
Candida albicans [35] = experiment: Antifungal activity against Candida albicans ATCC 90028 assessed as reduction in cell viability after 48 hrs in absence of ergosterol by XTT assay; type: functional; settings: ATCC 90028, 48 h
Candida albicans [36] = experiment: Antifungal activity against Candida albicans ATCC 90028 assessed as reduction in cell viability at 1022.5 to 0.06 uM after 48 hrs in presence of ergosterol by XTT assay; type: functional; settings: ATCC 90028, 48 h
Candida albicans [37] = experiment: Antifungal activity against Candida albicans ATCC 90028 assessed as reduction in cell viability at 0.1 uM after 48 hrs in presence of ergosterol by XTT assay; type: functional
Candida albicans [38] = experiment: Antifungal activity against Candida albicans ATCC 90028 assessed as reduction in cell viability at 0.3 uM after 48 hrs in absence of ergosterol by XTT assay; type: functional
Candida albicans [39] = experiment: Growth inhibition of Candida albicans ATCC 90028 at 0.625 ug/ml incubated for 48 hrs at 35 degC by broth microdilution method relative to control; type: functional; settings: ATCC 90028, 48 h, read-out: GI

SMILES	inhibition of growth at 0.0625 µg/mL (Candida albicans [2])	inhibition of growth at 8 µg/mL (Candida albicans [3])	inhibition of growth at 0.125 µg/mL (Candida albicans [4])	inhibition of growth at 0.0625 µg/mL (Candida albicans [5])	inhibition of growth at 4 µg/mL (Candida albicans [6])	viability at 50 µM (MCF7 [7])	viability at 50 µM (CCRF-CEM [8])	inhibition of growth at 16 µg/mL (Candida albicans [9])	inhibition of growth at 1 µg/mL (Candida albicans [10])	MFC (Candida albicans [11])	viability at 100 µM (MCF7 [12])	inhibition of growth at 0.25 µg/mL (Candida albicans [13])	viability at 25 µM (MCF7 [14])	inhibition of growth at 16 µg/mL (Candida albicans [15])	inhibition of growth at 1 µg/mL (Candida albicans [16])	inhibition of growth at 0.125 µg/mL (Candida albicans [17])	viability at 200 µM (MCF7 [18])	IC50 (Vero [19])	inhibition of growth at 2 µg/mL (Candida albicans [20])	inhibition of growth at 0.25 µg/mL (Candida albicans [21])	also measured
CC(Cn1cnc2c1c(=O)n(C)c(=O)n2C)OC(=O)N1c2ccccc2C=Cc2ccccc21 (centres undefined)	99.9%	99.2%	99.7%	99.3%	100%	98.8%	39.3%	100%	99.3%	35 µM (≈ 16 µg/mL)	82.5%	100%	93.4%	100%	100%	100%	76.5%	≥ 280 µM	99.4%	99.2%	inhibition of growth at 0.0313 µg/mL (Candida albicans [1]): 99.8%; Activity (Vero [22]): Non-Toxic; log(activity) (Candida albicans [23]): 8; inhibition of growth at 2 µg/mL (Candida albicans [24]): 99.8%; inhibition of growth at 0.5 µg/mL (Candida albicans [25]): 99.2%; inhibition of growth at 8 µg/mL (Candida albicans [26]): 99.2%; inhibition of growth at 0.0313 µg/mL (Candida albicans [27]): 99.1%; viability at 25 µM (CCRF-CEM [28]): 52.4%; inhibition of growth at 8 µg/mL (Candida albicans [29]): 99.8%; inhibition of growth at 0.5 µg/mL (Candida albicans [30]): 99.7%; viability at 200 µM (CCRF-CEM [31]): 23.4%; viability at 100 µM (CCRF-CEM [32]): 23.9%
CC(Cn1cnc2c1c(=O)n(C)c(=O)n2C)OCc1cn(CCCn2cnc3c(Br)c(Br)c(Br)c(Br)c32)nn1 (centres undefined)	99.7%	99.2%	99.6%	99.3%	99.9%	29.7%	0%	99.9%	99.2%	36 µM (≈ 28.6 µg/mL)	2%	100%	74.5%	100%	100%	100%	4.1%	≥ 280 µM	99.2%	99.6%	EC50 (CCRF-CEM [33]): 6.3 µM; Activity (Vero [22]): Non-Toxic; log(activity) (Candida albicans [23]): 8; inhibition of growth at 2 µg/mL (Candida albicans [24]): 100%; inhibition of growth at 0.5 µg/mL (Candida albicans [25]): 99%; inhibition of growth at 8 µg/mL (Candida albicans [26]): 99%; viability at 25 µM (CCRF-CEM [28]): 0%; inhibition of growth at 8 µg/mL (Candida albicans [29]): 99.9%; inhibition of growth at 0.5 µg/mL (Candida albicans [30]): 99.6%; viability at 200 µM (CCRF-CEM [31]): 0%; viability at 100 µM (CCRF-CEM [32]): 0%
C[C@@H]1[C@H](O)[C@@H](C)/C=C/C=C/C=C/C=C/C=C/C=C/C=C/[C@H](O[C@@H]2O[C@H](C)[C@@H](O)[C@H](N)[C@@H]2O)C[C@@H]2O[C@](O)(C[C@@H](O)C[C@@H](O)[C@H](O)CC[C@@H](O)C[C@@H](O)CC(=O)O[C@H]1C)C[C@H](O)[C@H]2C(=O)O [AMPHOTERICIN B]																					inhibition of growth at 0.625 µg/mL (Candida albicans [34]): 100%; MIC (Candida albicans [35]): 0.3 µM (≈ 0.277 µg/mL); MIC (Candida albicans [36]): 0.1 µM; Activity (Candida albicans [37]): 78.5%; Activity (Candida albicans [38]): 95.5%; inhibition of growth at 0.625 µg/mL (Candida albicans [39]): 100%
